Reference: PubChem BioAssay AID463201 (Sanford-Burnham Center for Chemical Genomics, 2010)
Activity calls are given as the source filed them.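 How the source made its calls: active means activation above 50% at 10 µM in both replicate datasets; inactive means the rest.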

What follows are compounds tested against Vasopressin V2 receptor (Homo sapiens) (UniProt P30518) (assay: vasopressin V2 receptor agonist activity, SAR follow-up, selectivity assay for GPR35 antagonist project, imaging, beta-arrestin-GFP, U2OS, agonist mode (AID 463201)). Conditions: U2OS V2R beta-arrestin-GFP translocation imaging, 40 min; at 10 µM; stronger effect = higher value.
Sequence of Vasopressin V2 receptor (Homo sapiens) (P30518 whole entry, looked up): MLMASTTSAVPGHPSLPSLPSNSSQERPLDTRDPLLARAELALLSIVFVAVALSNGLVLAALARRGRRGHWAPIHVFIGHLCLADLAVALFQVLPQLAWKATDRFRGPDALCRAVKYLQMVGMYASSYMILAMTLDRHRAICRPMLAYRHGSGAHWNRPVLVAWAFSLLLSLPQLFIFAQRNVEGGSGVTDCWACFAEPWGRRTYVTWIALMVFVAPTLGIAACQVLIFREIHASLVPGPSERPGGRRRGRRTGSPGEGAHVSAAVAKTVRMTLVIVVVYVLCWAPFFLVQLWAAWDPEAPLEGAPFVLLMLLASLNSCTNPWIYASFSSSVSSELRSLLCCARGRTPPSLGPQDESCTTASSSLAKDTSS
Summary of the method: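 Material – U2OS cells stably expressing human vasopressin receptor and beta-arrestin2-GFP · Medium – serum-free culture medium during compound exposure · Dosing – 10 µM single dose, 0.1% DMSO · Timing – compound exposure 40 min at 37 °C, then fixation · Signal – fluorescence imaging at 40x of arrestin-GFP spots after 1% PFA fixation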

activation, inactive:
Cc1ccc(Cn2ncc3c(N4CCN(c5ccccc5C)CC4)ncnc32)cc1 -0.08%
CCOc1ccc(NC(=O)CSc2nc3ccsc3c(=O)n2Cc2ccc(C(=O)O)cc2)cc1 0.24%
CC(C)c1ccc(NC(=O)CSc2nc3ccsc3c(=O)n2Cc2ccc(C(=O)O)cc2)cc1 0.05%
CC(C)(C)c1ccc(OCCC(=O)NCCc2ccc(S(N)(=O)=O)cc2)cc1 -0.05%
O=C(Nc1ccc2nc(SCc3ccc(Cl)cc3)sc2c1)c1ccccc1C(=O)N1CCOCC1 0.71%
Clc1ccc(Cn2ncc3c(N4CCN(c5ccccc5)CC4)ncnc32)cc1 -0.08%
O=C(CCCN1C(=O)/C(=C/c2ccc3c(c2)OCO3)SC1=S)Nc1ccc(C(=O)O)c(O)c1 0.21%
O=C(CCCN1C(=O)/C(=C/c2ccc3c(c2)OCO3)SC1=S)Nc1ccc(C(=O)O)cc1 -0.34%
Cc1ccc(/C=C2\SC(=S)N(CCCC(=O)Nc3ccc(O)cc3)C2=O)cc1 -0.18%
COc1cccc(/C=C2\SC(=S)N(CCCC(=O)Nc3ccc(C(=O)O)cc3)C2=O)c1 -0.18%
CC(/C=C1\SC(=S)N(CCCC(=O)Nc2ccc(C(=O)O)c(O)c2)C1=O)=C\c1ccccc1 0.21%
CCOC(=O)c1ccc(NC(=O)CCCN2C(=O)/C(=C/c3ccc(C)cc3)SC2=S)cc1 0.05%
Cc1c(C(=O)Nc2ccc3c(c2)OCCO3)sc2ncnc(N3CCC(C)CC3)c12 -0.03%
O=C(CCCN1C(=O)S/C(=C\C=C\c2ccccc2)C1=O)Nc1ccc(C(=O)O)cc1 0.11%
O=C(Nc1ccc2nc(SCc3ccccc3)sc2c1)c1ccccc1C(=O)N1CCOCC1 -0.18%
Cc1ccc(/C=C2\SC(=S)N(CCCC(=O)Nc3cccc(C(=O)O)c3)C2=O)cc1 -0.08%
COc1ccc(/C=C2\SC(=S)N(CCCC(=O)Nc3ccc(C(=O)O)c(O)c3)C2=O)cc1OC -0.24%
CC(/C=C1\SC(=S)N(CCCC(=O)Nc2ccc(C(=O)O)cc2)C1=O)=C\c1ccccc1 -0.11%
Cc1ccccc1N1CCN(c2ncnc3c2cnn3Cc2ccc(Cl)cc2)CC1 -0.16%
O=C(CCCN1C(=O)/C(=C\c2ccccc2)SC1=S)Nc1ccc(C(=O)O)cc1 0.29%
COc1ccc(/C=C2/SC(=S)N(CCCC(=O)Nc3ccc(O)cc3)C2=O)cc1 -0.32%
O=C(CCCN1C(=O)S/C(=C/C=C/c2ccccc2)C1=O)Nc1ccc(C(=O)O)cc1 -0.18%
O=C(CCCN1C(=O)/C(=C/c2ccc3c(c2)OCO3)SC1=S)Nc1cccc(C(=O)O)c1 -0.29%
COc1ccc(/C=C2\SC(=S)N(CCCC(=O)Nc3ccc(O)cc3)C2=O)cc1 -0.03%
Cc1nc(N2CCC(C)CC2)c2c(C)c(C(=O)Nc3ccc4c(c3)OCCO4)sc2n1 -0.13%
CCc1ccc(/C=C2\SC(=S)N(CCCC(=O)Nc3ccc(C(=O)O)cc3)C2=O)cc1 -0.5%
O=C(CCCN1C(=O)/C(=C\c2ccccc2)SC1=S)Nc1cccc(C(=O)O)c1 0.66%
COc1ccc(/C=C2\SC(=S)N(CCCC(=O)Nc3cccc(C(=O)O)c3)C2=O)cc1OC -0.11%
O=C(CCCN1C(=O)S/C(=C/c2ccccc2)C1=S)Nc1ccc(C(=O)O)cc1 -0.21%
O=C(CCCN1C(=O)/C(=C/c2ccccc2)SC1=S)Nc1ccc(C(=O)O)c(O)c1 1.45%
